These results are taken from ChEMBL document CHEMBL4145455, “Design, synthesis and evaluation of novel phenyl propionamide derivatives as non-nucleoside hepatitis B virus inhibitors” (Eur J Med Chem, 2018).

Structures are written as SMILES. pIC50: −log10 of the molar value.

Data set [1] can be described thus: Cytotoxicity against human HepG2(2.2.15) cells assessed as reduction in cell viability after 72 hrs by MTT assay. Format: cell-based. An outline of the steps:
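Confluent HepG2 2.2.15 cells exposed to graded compound concentrations for 72 h alongside untreated controls on each plate; viability by MTT uptake, absorbance 490 nm relative to untreated cells; CC50 = concentration killing 50% of cells. Three replicates.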
Background: Tetrazolium assays rely on reduction of a dye to a coloured formazan, in cell work by metabolically active cells.

In data set [2] the test system is Hepatitis B virus. Nature of the data set: Antiviral activity against HBV infected in human HepG2(2.2.15) cells assessed as inhibition of viral DNA replication at 20 uM after 6 days by RT-PCR method relative to control. Format: functional. The settings on record: HepG2 2.2.15, 144 h. The method in brief:
(§1)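 HepG2 2.2.15 cells (stable HBV genome; DMEM, 10% FBS, G418 0.38 mg/mL) seeded 2×10^5/well, recovered 24 h, then compound in assay medium (single 20 or 4 μM, or dose series for IC50), medium changed every 2 days; after 6 days HBV DNA extracted and quantified by real-time PCR. Mean ± SD, ≥3 independent experiments in duplicate.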

In data set [3] the test system is Hepatitis B virus. Put plainly: Antiviral activity against lamivudine/entecavir resistant HBV harboring reverse transcriptase L180M/M204V/T184L mutant infected in human […] cells assessed as inhibition of viral DNA replication at 1 uM after 72 hrs by RT-PCR method relative to control. Format: functional. An outline of the steps: (§2)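 HepG2 cells (not 2.2.15) were transiently transfected for 24 h with a plasmid carrying the rtL180M + rtM204V + rtT184L mutant HBV genome, alongside wild-type. After a PBS wash, cells received a single concentration (1, 10 or 100 µM) in fresh medium for 72 h. HBV DNA replicative intermediate was measured by real-time PCR and compared with the wild-type group.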

Data set [4] is described as follows: Selectivity index, ratio of CC50 for human HepG2(2.2.15) cells to IC50 for antiviral activity against HBV infected in human HepG2(2.2.15) cells assessed as inhibition of viral DNA replication. It is filed as toxicity, cell-based. The settings on record: read-out: Ratio CC50/IC50. The method in brief: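 SI calculated as CC50 (72 h MTT, HepG2 2.2.15) divided by IC50 for inhibition of HBV DNA replication measured by real-time PCR.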

The nature of data set [5]: Selectivity index, ratio of CC50 for human HepG2(2.2.15) cells to IC50 for antiviral activity against lamivudine/entecavir resistant HBV harboring reverse transcriptase L180M/M204V/T184L mutant infected in human HepG2(2.2.15) cells. It is filed as toxicity, cell-based. The settings on record: read-out: Ratio CC50/IC50. An outline of the steps:
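SI = CC50/IC50. CC50 comes from HepG2 2.2.15 cells grown to confluence and treated for 72 h, with MTT absorbance at 490 nm relative to untreated cells, in triplicate. IC50 comes from mutant-plasmid-transfected HepG2 cells treated for 72 h, with HBV DNA measured by real-time PCR.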

Data set [6] has as its system Hepatitis B virus. Nature of the data set: Antiviral activity against HBV infected in human […] cells assessed as inhibition of viral DNA replication at 1 uM after 72 hrs by RT-PCR method relative to control. It is filed as functional. The method in brief: (§3)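 HepG2 cells (2×10^5/well) transfected overnight-plated, 24 h with plasmid carrying wild-type or rtL180M+rtM204V+rtT184L resistant HBV; after PBS wash, fresh medium with lamivudine 100 μM, entecavir 10 μM, or test compounds 1 μM (one at 10 μM) for 72 h; replicative intermediate HBV DNA measured by real-time PCR.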

The subject of data set [7] is Hepatitis B virus. Put plainly: Antiviral activity against HBV infected in human HepG2(2.2.15) cells assessed as inhibition of viral DNA replication at 4 uM after 6 days by RT-PCR method relative to control. It is filed as functional. The settings on record: HepG2 2.2.15, 144 h. An outline of the steps: as §1
In data set [8] the test system is Hepatitis B virus. Put plainly: Antiviral activity against HBV infected in human HepG2(2.2.15) cells assessed as inhibition of viral DNA replication after 6 days by RT-PCR method. Format: functional, organism-based. The settings on record: HepG2 2.2.15, 144 h. The method in brief: as §1
Data set [9] deals with Hepatitis B virus. Nature of the data set: Antiviral activity against lamivudine/entecavir resistant HBV harboring reverse transcriptase L180M/M204V/T184L mutant infected in human […] after 72 hrs by RT-PCR method. Format: functional, organism-based. An outline of the steps:
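HepG2 cells (2×10^5 per well) were plated, incubated overnight, then transiently transfected for 24 h with a plasmid carrying the full HBV genome with rtL180M + rtM204V + rtT184L. Medium was discarded, cells washed with PBS, then treated across a dose range in fresh medium for 72 h. Intracellular HBV DNA replicative intermediate was quantified by real-time PCR. IC50 is 50% inhibition of DNA replication.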

For data set [10], the system named is Hepatitis B virus. Put plainly: Antiviral activity against lamivudine/entecavir resistant HBV harboring reverse transcriptase L180M/M204V/T184L mutant infected in human […] at 10 uM after 72 hrs by RT-PCR method relative to control. Format: functional. The method in brief: as §2
Data set [11] relates to Hepatitis B virus. Put plainly: Antiviral activity against HBV infected in human […] at 10 uM after 72 hrs by RT-PCR method relative to control. It is filed as functional. The method in brief:
as §3

As a reminder, the CC50 is the concentration at which the toxic effect on the cells reaches its halfway point. By inhibition is commonly meant the relative decrease from the control value, in per cent. As for `CN(C)CCOc1ccc(C[C@H](NC(=O)c2ccccc2)C(=O)N[C@H](CO)Cc2ccccc2)cc1`, in [1], the CC50 at 72 h was more than 100 µM. Further, the inhibition at 20 µM in the data set with Hepatitis B virus [2] was 69.2%.
On the same counts, the results for `O=C(N[C@H](CO)Cc1ccccc1)/C(=C\c1ccccc1)NC(=O)c1ccccc1F` are more than 100 µM and 51.4%.
One may read the pIC50 as the negative decadic logarithm of the IC50, by convention in mol/L. As for `CN(C)CCOc1ccc(/C(Br)=C(/NC(=O)c2ccccc2)C(=O)N[C@H](CO)Cc2ccccc2)cc1`, the figures for the inhibition at 1 µM in the data set with Hepatitis B virus [3] and with Hepatitis B virus [6] were 80.1% and 79.6%, respectively. The selectivity ratio in [4] came out at 153; in data set [5], 89.7. Moreover, the inhibition at 4 µM in the data set on Hepatitis B virus [7] is 99.5%. The CC50 at 72 h in data set [1] fell in the range of 21.4 to 28.7 µM. The pIC50 in the data set with Hepatitis B virus [8] was 6.85; with Hepatitis B virus [9] it was 6.49.
For the molecule `CN(C)CCOc1ccc(C[C@H](NC(=O)c2ccccc2)C(=O)N2CCCCC2)cc1`, the CC50 at 72 h in data set [1] is more than 100 µM. Besides, the inhibition at 20 µM with Hepatitis B virus [2] was 51.6%.
On to `O=C(N[C@H](CO)Cc1ccccc1)/C(=C\c1ccc(O)cc1)NC(=O)c1ccccc1`, for which the cytotoxic concentration (CC50) at 72 h in [1] was more than 100 µM. Besides, the inhibition at 20 µM in the data set on Hepatitis B virus [2] turned out to be 24.9%.
In the case of `O=C(N[C@H](CO)Cc1ccccc1)/C(NC(=O)c1ccccc1F)=C(/Br)c1ccccc1`, in data set [4], the selectivity ratio turned out to be 41. For the same molecule, the 50% cytotoxic concentration (CC50) at 72 h in [1] is more than 100 µM. Besides, the pIC50 in the data set with Hepatitis B virus [8] is 5.61. For the same molecule, the inhibition at 20 µM in the data set on Hepatitis B virus [2] came to 76.4%.
In the case of `CN(C)CCOc1ccc(C[C@H](NC(=O)c2ccccc2)C(=O)N2CCOCC2)cc1`, the CC50 at 72 h in data set [1] was more than 100 µM. In the data set on Hepatitis B virus [2], the inhibition at 20 µM amounted to 24.9%.
For `O=C(N[C@H](CO)Cc1ccccc1)/C(NC(=O)c1ccccc1)=C(/Br)c1ccccc1Cl`, the selectivity ratio in data set [4] turned out to be 35.5. Also, the CC50 at 72 h in data set [1] worked out at 66.7 µM. In the data set on Hepatitis B virus [8], the pIC50 was 5.73. Besides, the inhibition at 20 µM in the data set on Hepatitis B virus [2] turned out to be 80.2%.
As for `CN(C)CCOc1ccc(/C=C(/NC(=O)c2ccccc2)C(=O)N[C@H](CO)Cc2ccccc2)cc1`, the CC50 at 72 h in data set [1] was more than 100 µM. Also, the inhibition at 20 µM with Hepatitis B virus [2] is 37.5%.
Consider `O=C(N[C@H](CO)Cc1ccccc1)/C(=C\c1ccccc1Br)NC(=O)c1ccccc1`, for which the CC50 at 72 h in [1] is more than 100 µM. The inhibition at 20 µM with Hepatitis B virus [2] worked out at 26.2%.
Take `CN(C)CCOc1ccc(C[C@H](NC(=O)c2ccccc2)C(=O)N2CCCC2)cc1`: the CC50 at 72 h in data set [1] was more than 100 µM. Besides, the inhibition at 20 µM in the data set with Hepatitis B virus [2] came out at 47.6%.
For the molecule `C=C1[C@H](CO)[C@@H](O)C[C@@H]1n1cnc2c(=O)[nH]c(N)nc21` [ENTECAVIR], the inhibition at 10 µM in the data set on Hepatitis B virus [10] is 17.9%; in the data set on Hepatitis B virus [11], 95.7%.
On to `O=C(N[C@H](CO)Cc1ccccc1)/C(NC(=O)c1ccccc1)=C(/Br)c1ccc(Br)cc1`, for which, in [4], the selectivity ratio is more than 22.5. Also, the cytotoxic concentration (CC50) at 72 h in [1] was more than 100 µM. Besides, the pIC50 in the data set with Hepatitis B virus [8] was 5.35. Also, the inhibition at 20 µM in the data set on Hepatitis B virus [2] amounted to 73.1%.
On the same counts, the results for `O=C(N[C@H](CO)Cc1ccccc1)/C(NC(=O)c1ccccc1)=C(/Br)c1ccccc1Br` are more than 13.8, more than 100 µM, 5.14 and 76.6%.
Regarding `N#Cc1ccc(/C=C(/NC(=O)c2ccccc2)C(=O)N[C@H](CO)Cc2ccccc2)cc1`, in [1], the CC50 at 72 h was more than 100 µM. In the data set on Hepatitis B virus [2], the inhibition at 20 µM was found to be 10.2%.
Consider `O=C(N[C@H](CO)Cc1ccccc1)/C(NC(=O)c1ccccc1)=C(/Br)c1ccc(O)cc1`, for which the inhibition at 1 µM in the data set on Hepatitis B virus [3] was determined as 43.2%; with Hepatitis B virus [6], 34.8%. In addition, the selectivity ratio was found to be 19.5 in [4] and 11.6 in [5]. In addition, the inhibition at 4 µM in the data set on Hepatitis B virus [7] is 63.2%. Besides, in data set [1], the CC50 at 72 h lay within 34.3 to 39 µM. In addition, the pIC50 was 5.70 in the data set on Hepatitis B virus [8] and 5.53 in the data set with Hepatitis B virus [9].
`O=C(N[C@H](CO)Cc1ccccc1)/C(=C\c1ccccc1Cl)NC(=O)c1ccccc1`: the CC50 at 72 h in data set [1] was more than 100 µM. Besides, the inhibition at 20 µM with Hepatitis B virus [2] was 29.8%.
Turning to `O=C(N[C@H](CO)Cc1ccccc1)/C(=C\c1ccc(Br)cc1)NC(=O)c1ccccc1`, the inhibition at 4 µM in the data set on Hepatitis B virus [7] turned out to be 39%. For the same molecule, the CC50 at 72 h in [1] came out at 72.7 µM.
Regarding `O=C(N[C@@H](Cc1ccc(O)cc1)C(=O)N1CCCCC1)c1ccccc1`, in data set [1], the CC50 at 72 h is more than 100 µM. The inhibition at 20 µM in the data set with Hepatitis B virus [2] is 19.5%.
In the case of `O=C(N[C@H](CO)Cc1ccccc1)/C(NC(=O)c1ccccc1)=C(/Br)c1ccccc1`, in [4], the selectivity ratio was more than 25.9. Besides, the CC50 at 72 h in data set [1] was more than 100 µM. For the same molecule, in the data set on Hepatitis B virus [8], the pIC50 was 5.41. In the data set with Hepatitis B virus [2], the inhibition at 20 µM was 77.6%.
Consider `O=C(N[C@@H](Cc1ccccc1)C(=O)N1CCCCC1)c1ccccc1`, for which the CC50 at 72 h in data set [1] is more than 100 µM. Further, in the data set on Hepatitis B virus [2], the inhibition at 20 µM was determined as 42.3%.
Turning to `CCN(CC)C(=O)[C@H](Cc1ccc(OCCN(C)C)cc1)NC(=O)c1ccccc1`, in data set [1], the CC50 at 72 h was more than 100 µM. In the data set on Hepatitis B virus [2], the inhibition at 20 µM was 17.5%.
Consider `N#Cc1ccc(/C(Br)=C(/NC(=O)c2ccccc2)C(=O)N[C@H](CO)Cc2ccccc2)cc1`, for which the selectivity ratio in [4] was 18.2. The CC50 at 72 h in data set [1] was more than 100 µM. Also, in the data set on Hepatitis B virus [8], the pIC50 was 5.26. In addition, in the data set with Hepatitis B virus [2], the inhibition at 20 µM was determined as 75.1%.
In the case of `Cc1cccc(/C=C(/NC(=O)c2ccccc2)C(=O)N[C@H](CO)Cc2ccccc2)c1`, in [1], the CC50 at 72 h was more than 100 µM. For the same molecule, the inhibition at 20 µM in the data set with Hepatitis B virus [2] is 15.8%.
